Assay [1] can be described thus: OD615 S. cerevisiae growth inhibition, permissive medium, pilot counter-assay, permissive growth control for S. cerevisiae lifespan shortening project (AID 705). The settings on record: OD615, 24 h, at 10 µM, hits give high values. In short, it runs like this:
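Test system: Saccharomyces cerevisiae strain carrying genetically modified DeaD replicative-lifespan system; buffer or medium: SC raffinose/galactose permissive medium; dosing: one dose 10 µM, DMSO 0.25% final; times: 24 h exposure, 30 °C; measured by: OD at 615 nm; read-out basis: growth inhibition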

Assay [2] can be described thus: Restrictive medium S. cerevisiae growth inhibition, OD615, pilot screen of yeast lifespan reduction project, restrictive growth control (AID 706;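 active means growth inhibition above a set limit, 3 SD over mean compound inhibition, in both replicates, cut at about 43% in these data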;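 further: modified DeaD lifespan yeast strain shifted to restrictive glucose medium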). The settings on record: OD615, 48 h, at 10 µM, hits give high values. In short, it runs like this:
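material = engineered S. cerevisiae DeaD strain | buffer or medium = glucose-based CSMM-D restrictive medium | dosing = one concentration, 10 µM final, 0.25% DMSO | schedule = 4 h pre-growth plus 48 h compound exposure, 30 °C | detection = OD615 absorbance reading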

Assay [3] is described as follows: viability gain of MRP-1-high H69AR cells under doxorubicin, pilot screen, MRP-1 activator project, CellTiter-Glo, duplicate (AID 807;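 active means viability increase at or above a cutoff of the median across tested compounds plus 3 SD, cut at about 8.5% in these data, passing the limit was not always enough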;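 further: compound pretreatment 18-22 h then 72 h combined with doxorubicin; 0% = doxorubicin alone and 100% = vehicle without doxorubicin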). To be noted: H69AR viability with doxorubicin, CellTiter-Glo luminescence; at 10 µM; hits give high values. For orientation: Cellular ATP, detected with luciferase, serves as a proxy for viable cell number.
Assay [4] is described as follows: growth suppression of beta-catenin knockout HCT116, pilot screen, human colon tumor cells (AID 823;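 active means cell viability at or below a set limit in both duplicate runs, the limit being the all-compound median minus 4 SD, cut at about 23% in these data, passing the limit was not always enough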;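 further: 0% = wells killed by 20 µM Hyamine and 100% = untreated DMSO cell wells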). To be noted: CellTiter-Glo, 60 h, at 10 µM, hits give low values.
Assay [5] in a line: growth suppression of PTEN-deleted HCT116, pilot screen, cell-based, HCT116 clonal line, CellTiter-Glo (AID 824;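 active means viability at or below 27.92% in each of two runs, the all-compound median minus 4 SD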;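 further: 0% = 20 µM Hyamine control and 100% = vehicle cell control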). The settings on record: 60 h, at 10 µM, hits give low values.
The nature of assay [6]: inhibitors of the yeast RAM network, pilot screen, dse1pr::URA3 reporter, 5-FOA selection (AID 869;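 active means inhibition over a set limit, the all-compound mean plus 3 SD, in both replicate runs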;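 further: 0% = DMSO wells with no growth and 100% = 10 µM 1-NA-PP1 with full growth; RAM network block rescues cells from 5-FOA so hits raise OD615 growth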). The settings on record: S. cerevisiae dse1pr::URA3 5-FOA growth, OD615, 2 d; at 10 µM; hits give high values; strain carries analog-sensitive mutant Cbk1 kinase.
Assay [7] can be described thus: RAM signaling pathway blockade in yeast – S. cerevisiae, Pdr1DBD-CYC8 efflux-inhibited sensitized strain, primary screen (AID 1298;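 active means RAM network inhibition above 8.4% in each of two replicates, 3 SD over the compound average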;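 further: 0% = DMSO untreated cells without growth and 100% = 10 µM 1-NA-PP1 full growth; higher means more yeast growth rescued from 5-FOA killing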). The settings on record: S. cerevisiae cbk1-as DSE1-URA3 strain, 5-FOA growth OD615, 2 d; at 50 µM; hits give high values.

Values without a mark were called inactive. Records with an inconclusive call do not appear. Calls of active or inactive are those of the source.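 How the source made its calls, unless noted: active means growth inhibition above 25% in both replicates, a cutoff set 3 SD above the mean; inconclusive means above 25% in only one replicate; inactive means the rest.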

`Cc1csc2nc(CNS(=O)(=O)c3ccc4c(c3)OCCO4)cn12`: the values for the growth inhibition in assay [1] and in assay [2] were 4.07% and -5.18%, respectively. In addition, the viability increase in assay [3] was -1.85%. The viability was 91.9% in assay [4] and 85.7% in assay [5]. In addition, the inhibition in assay [6] was 3.93%. In addition, the RAM network inhibition in assay [7] was 2.03%.

For the compound `CCOc1ccc(N(CC(=O)NC2CCCCCC2)S(=O)(=O)c2c(C)noc2C)cc1`, the growth inhibition was -4.29% in assay [1] and -1.42% in assay [2]. For the same compound, the viability increase in assay [3] is -6.44%. Besides, the viability in assay [4] was 44.8%. For the same compound, in assay [6], the inhibition is 3.02%. Also, in assay [7], the RAM network inhibition was 5.55%.

Regarding `CCN1CCN(CC(=O)Nc2ccccc2)C(=O)C1=O`, the results for the growth inhibition in assay [1] and in assay [2] were -2.23% and 9.12%, respectively. The viability increase in assay [3] is 0.2%. In addition, the viability is 103% in assay [4] and 107% in assay [5]. In assay [6], the inhibition is 1.19%. For the same compound, in assay [7], the RAM network inhibition is -0.21%.

For `O=C(Cn1c(=O)sc2ccccc21)Nc1ccccc1C(=O)O`, the growth inhibition was -3.71% in assay [1] and 0.435% in assay [2]. Besides, the viability increase in assay [3] is 1.36%. Besides, the values for the viability in assay [4] and in assay [5] were 102% and 96.7%, respectively. Further, the inhibition in assay [6] was 3.53%. Besides, in assay [7], the RAM network inhibition was 2.02%.

For `O=C(Cn1nc(Cc2cccnc2)c2ccccc2c1=O)NCC1COc2ccccc2O1` (centres undefined), the growth inhibition is 3.08% in assay [1] and -0.92% in assay [2]. Further, the viability increase in assay [3] is -1.71%. In addition, the values for the viability in assay [4] and in assay [5] were 90.5% and 95.3%, respectively. In addition, the inhibition in assay [6] is 1.99%. For the same compound, in assay [7], the RAM network inhibition is 0.96%.

For `COc1ccc(C2C3=C(CC(C)(C)CC3=O)Nc3n[nH]c(C)c32)cc1` (centres undefined), the growth inhibition was -9.23% in assay [1] and -7.11% in assay [2]. In addition, the viability increase in assay [3] was -4.1%. In assay [4], the viability is 93%. The inhibition in assay [6] is 1.51%. The RAM network inhibition in assay [7] was 3.28%.

As for `Cc1ccc(-c2c(C(=O)N3CCOCC3)oc(=O)c3ccccc23)cc1`, the growth inhibition in assay [1] is -9.96%; in assay [2], -6.92%. The viability increase in assay [3] is -0.03%. Also, the viability in assay [4] was 95.6%; in assay [5], 103%. Further, the inhibition in assay [6] was 1.33%. For the same compound, the RAM network inhibition in assay [7] was 1.2%.

`Cc1ccc2c(c1)c(C)c(C)n2CC(O)Cn1nc(C)cc1C` (centres undefined): the growth inhibition in assay [1] was -13%; in assay [2] it was 3.35%. Further, in assay [3], the viability increase is -4.76%. The viability in assay [4] was 87.1%. The inhibition in assay [6] is 2.1%. The RAM network inhibition in assay [7] is 0.58%.

Turning to `CC(C)(C)OC(=O)N1CCC(C(N)=O)CC1`, the growth inhibition was -1.93% in assay [1] and 0.2% in assay [2]. In addition, the viability increase in assay [3] is -0.33%. The viability in assay [4] was 103%; in assay [5] it was 104%. For the same compound, the inhibition in assay [6] was 0.535%. Also, the RAM network inhibition in assay [7] was 0.06%.

For `CC1CCN(C(=O)CSc2nc(N)c3c4c(sc3n2)CN(C)CC4)CC1`, the growth inhibition in assay [1] was -10.2%; in assay [2] it was 12.6%. Further, in assay [3], the viability increase was -3.86%. Moreover, in assay [4], the viability is 102%. In assay [6], the inhibition was 0.905%. Further, the RAM network inhibition in assay [7] was 2.24%.

Take `Cc1ccc(N(C(=O)CC2NC(=O)NC2=O)C2(C(=O)NC3CCCC3)CCCCC2)cc1` (centres undefined): the growth inhibition is -9.96% in assay [1] and -19.7% in assay [2]. Further, the viability increase in assay [3] is -1.56%. For the same compound, the viability in assay [4] is 95.2%; in assay [5] it was 93.7%. In addition, the inhibition in assay [6] was -0.23%. In addition, the RAM network inhibition in assay [7] is 3.14%.

As for `NCCOc1ccccc1-c1ccccc1`, the growth inhibition in assay [1] is -17.6%; in assay [2], -14.4%. For the same compound, in assay [3], the viability increase is -3%. Besides, in assay [4], the viability is 87.2%. Further, the inhibition in assay [6] is 2.3%. In addition, in assay [7], the RAM network inhibition was 2.4%.

In the case of `O=C(Nc1nnc(C2CC2)o1)c1ccc(S(=O)(=O)N2CCCc3ccccc32)cc1`, the growth inhibition was -18.1% in assay [1] and -2.5% in assay [2]. The viability increase in assay [3] is -5.31%. Also, the viability in assay [4] is 14.3% (active). In addition, the inhibition in assay [6] is 0.79%. In addition, the RAM network inhibition in assay [7] was -0.41%.

Regarding `CCCCN(C(=O)NC(=O)Nc1nc2ccc(OC)cc2s1)S(C)(=O)=O`, the growth inhibition in assay [1] is -2.28%; in assay [2], -3.95%. Besides, in assay [3], the viability increase was -0.44%. The viability in assay [4] was 92.6%; in assay [5], 103%. Further, the inhibition in assay [6] is -0.04%. The RAM network inhibition in assay [7] is 1.09%.

For `CC1(C)SCC(C(=O)O)N1C=O` (centres undefined), the growth inhibition in assay [1] was -16%; in assay [2] it was -6.9%. In addition, the viability increase in assay [3] was -0.04%. Moreover, the viability in assay [4] is 105%. Further, in assay [6], the inhibition was 1.66%. In assay [7], the RAM network inhibition is 2.9%.

`CCCc1[nH]nc2c1C(C1CC=CCC1)C(C#N)=C(N)O2` (centres undefined): the growth inhibition in assay [1] was 4.52%; in assay [2], 6.39%. In assay [3], the viability increase was -6.94%. Besides, the viability in assay [4] is 11.9% (active). In addition, the inhibition in assay [6] was -0.015%. Further, the RAM network inhibition in assay [7] was 1.22%.

For `CCCN1CCN(C(=O)C2CCN(S(=O)(=O)c3ccc4c(c3)oc(=O)n4C)CC2)CC1`, the growth inhibition in assay [1] is -6.11%; in assay [2] it was -13.9%. Also, the viability increase in assay [3] is -0.29%. The results for the viability in assay [4] and in assay [5] were 108% and 98.5%, respectively. Further, the inhibition in assay [6] is 3.06%. In addition, the RAM network inhibition in assay [7] is -1.87%.

Take `CCCn1cc(S(=O)(=O)CC(=O)Nc2ccc(OCC)cc2)c2ccccc21`: the growth inhibition in assay [1] was 1.42%; in assay [2], 3.91%. In assay [3], the viability increase is -4.37%. In addition, the viability in assay [4] is 84.7%. Further, the inhibition in assay [6] is 1.41%. For the same compound, the RAM network inhibition in assay [7] is 6.49%.

With `O=c1cc(O)sc2ccccc12`, the growth inhibition was -4.72% in assay [1] and -8.78% in assay [2]. In addition, in assay [3], the viability increase was -2.09%. Further, the viability in assay [4] is 96.4%; in assay [5], 94.4%. Further, the inhibition in assay [6] was 0.79%. The RAM network inhibition in assay [7] was -0.87%.

Turning to `CS(=O)(=O)c1nc(-c2cccs2)cc(C(F)(F)F)n1`, the growth inhibition in assay [1] was -22.6%; in assay [2] it was 1.86%. The viability increase in assay [3] was -8.04%. Moreover, in assay [4], the viability is 53.4%. The inhibition in assay [6] was 2.05%. In addition, the RAM network inhibition in assay [7] is -0.11%.

`NC(=O)CN1CCN(C(=O)NC2CCCCC2)CC1`: the growth inhibition was -18.1% in assay [1] and -12.7% in assay [2]. Also, in assay [3], the viability increase is 0.06%. Also, the viability is 96% in assay [4] and 97.9% in assay [5]. In addition, the inhibition in assay [6] is 2.7%. In addition, the RAM network inhibition in assay [7] is 2.11%.

Consider `Cc1ccc(-c2nn(-c3ccccc3)cc2C(=O)N2CCOCC2)cc1`, for which the growth inhibition is -8.14% in assay [1] and -8.34% in assay [2]. In addition, the viability increase in assay [3] was -2.21%. For the same compound, the viability in assay [4] is 97.5%; in assay [5], 89%. Further, the inhibition in assay [6] was 0.805%. Moreover, the RAM network inhibition in assay [7] is 12.4%.

As for `COc1ccc(CNc2oc(COc3ccccc3)nc2C#N)cc1`, the growth inhibition in assay [1] is -9.65%; in assay [2] it was -2.3%. Moreover, the viability increase in assay [3] was -2.11%. Besides, the viability in assay [4] was 79%. In addition, the inhibition in assay [6] was 4.33%. The RAM network inhibition in assay [7] was 2.19%.

With `O=C(c1cnn2ccccc12)N1CCc2ccccc21`, the growth inhibition was 0.67% in assay [1] and -5.48% in assay [2]. For the same compound, the viability increase in assay [3] is -2.13%. For the same compound, the viability was 97.9% in assay [4] and 91.9% in assay [5]. The inhibition in assay [6] is 1.33%. Moreover, the RAM network inhibition in assay [7] was 1.54%.

As to `Cc1c(NC2=C(Cl)C(=O)N(c3ccccc3)C2=O)c(=O)n(-c2ccccc2)n1C`, the growth inhibition in assay [1] is 8.25%; in assay [2], 28.3%. Also, the viability increase in assay [3] is -6.66%. For the same compound, the viability was 90.7% in assay [4] and 94.4% in assay [5]. Moreover, the inhibition in assay [6] is 1.42%. Also, in assay [7], the RAM network inhibition was 3.28%.

As usually defined, the viability is a read-out of living cells in per cent, often relative to untreated cells. The inhibition is the relative decrease from the control value, in per cent.
